Reference: ChEMBL document CHEMBL5058577, “EUbOPEN Chemogenomics Library 2 (Multiplex)” (2022)

Tested on: Fibroblast
Test: Multiplex assay against human fibroblast
Format: toxicity, cell-based
In short: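 On a CQ1 microscope at 37°C and 5% CO2, live cells were imaged after compound addition. They had been stained at seeding with Hoechst33342, BioTracker Green Microtubule Cytoskeleton Dye, MitoTracker Red and Annexin V Alexa Fluor 680. CellPathfinder machine-learning gating assigned cells to Hoechst high-intensity objects or normal cells, normal cells to healthy, pyknosed or fragmented nuclei, and pyknosed cells to mitotic or apoptotic. Tubulin, mitochondrial-mass and membrane-permeability phenotypes are per cents of healthy-nucleus cells.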

[1] = 12 h, 1 µM, compound concentration 1 uM, replicate 1
[2] = 12 h, 1 µM, compound concentration 1 uM, replicate 2
[3] = 12 h, 10 µM, compound concentration 10 uM, replicate 1
[4] = 12 h, 10 µM, compound concentration 10 uM, replicate 2
[5] = 24 h, 1 µM, compound concentration 1 uM, replicate 1
[6] = 24 h, 1 µM, compound concentration 1 uM, replicate 2
[7] = 24 h, 10 µM, compound concentration 10 uM, replicate 1
[8] = 24 h, 10 µM, compound concentration 10 uM, replicate 2
[9] = 48 h, 1 µM, compound concentration 1 uM, replicate 1
[10] = 48 h, 1 µM, compound concentration 1 uM, replicate 2
[11] = 48 h, 10 µM, compound concentration 10 uM, replicate 1
[12] = 48 h, 10 µM, compound concentration 10 uM, replicate 2

CN1CCN(c2nc3cc(C(F)(F)F)ccc3n3cccc23)CC1.O=C(O)/C=C\C(=O)O.O=C(O)/C=C\C(=O)O
Population Apoptotic (%) [1]: 50%
Population Fragmented Nuclei (%) [1]: 18%
Population Healthy Nuclei (%) [1]: 71%
Population Hoechst High Intensity Objects (%) [1]: 0%
Population Membrane Permeable-Phenotype (%) [1]: 0%
Population Mitochondria Different-Phenotype (%) [1]: 5%
Population Mitotic Cells (%) [1]: 50%
Population Normal (%) [1]: 99%
Population Pyknosed Nuclei (%) [1]: 9%
Population Tubulin-Different-Phenotype (%) [1]: 27%
Total Cell Count [1]: 146
Population Apoptotic (%) [2]: 26%
Population Fragmented Nuclei (%) [2]: 24%
Population Healthy Nuclei (%) [2]: 46%
Population Hoechst High Intensity Objects (%) [2]: 6%
Population Membrane Permeable-Phenotype (%) [2]: 6%
Population Mitochondria Different-Phenotype (%) [2]: 4%
Population Mitotic Cells (%) [2]: 73%
Population Normal (%) [2]: 93%
Population Pyknosed Nuclei (%) [2]: 30%
Population Tubulin-Different-Phenotype (%) [2]: 47%
Total Cell Count [2]: 107
Population Apoptotic (%) [3]: 40%
Population Fragmented Nuclei (%) [3]: 29%
Population Healthy Nuclei (%) [3]: 59%
Population Hoechst High Intensity Objects (%) [3]: 2%
Population Membrane Permeable-Phenotype (%) [3]: 0%
Population Mitochondria Different-Phenotype (%) [3]: 25%
Population Mitotic Cells (%) [3]: 59%
Population Normal (%) [3]: 97%
Population Pyknosed Nuclei (%) [3]: 10%
Population Tubulin-Different-Phenotype (%) [3]: 69%
Total Cell Count [3]: 207
Population Apoptotic (%) [4]: 60%
Population Fragmented Nuclei (%) [4]: 35%
Population Healthy Nuclei (%) [4]: 41%
Population Hoechst High Intensity Objects (%) [4]: 4%
Population Membrane Permeable-Phenotype (%) [4]: 4%
Population Mitochondria Different-Phenotype (%) [4]: 38%
Population Mitotic Cells (%) [4]: 40%
Population Normal (%) [4]: 95%
Population Pyknosed Nuclei (%) [4]: 22%
Population Tubulin-Different-Phenotype (%) [4]: 85%
Total Cell Count [4]: 117
Population Apoptotic (%) [5]: 66%
Population Fragmented Nuclei (%) [5]: 16%
Population Healthy Nuclei (%) [5]: 72%
Population Hoechst High Intensity Objects (%) [5]: 1%
Population Membrane Permeable-Phenotype (%) [5]: 0%
Population Mitochondria Different-Phenotype (%) [5]: 2%
Population Mitotic Cells (%) [5]: 33%
Population Normal (%) [5]: 98%
Population Pyknosed Nuclei (%) [5]: 10%
Population Tubulin-Different-Phenotype (%) [5]: 23%
Total Cell Count [5]: 142
Population Apoptotic (%) [6]: 40%
Population Fragmented Nuclei (%) [6]: 35%
Population Healthy Nuclei (%) [6]: 42%
Population Hoechst High Intensity Objects (%) [6]: 6%
Population Membrane Permeable-Phenotype (%) [6]: 7%
Population Mitochondria Different-Phenotype (%) [6]: 7%
Population Mitotic Cells (%) [6]: 59%
Population Normal (%) [6]: 93%
Population Pyknosed Nuclei (%) [6]: 22%
Population Tubulin-Different-Phenotype (%) [6]: 43%
Total Cell Count [6]: 104
Population Apoptotic (%) [7]: 77%
Population Fragmented Nuclei (%) [7]: 24%
Population Healthy Nuclei (%) [7]: 64%
Population Hoechst High Intensity Objects (%) [7]: 6%
Population Membrane Permeable-Phenotype (%) [7]: 0%
Population Mitochondria Different-Phenotype (%) [7]: 32%
Population Mitotic Cells (%) [7]: 22%
Population Normal (%) [7]: 93%
Population Pyknosed Nuclei (%) [7]: 10%
Population Tubulin-Different-Phenotype (%) [7]: 75%
Total Cell Count [7]: 214
Population Apoptotic (%) [8]: 63%
Population Fragmented Nuclei (%) [8]: 37%
Population Healthy Nuclei (%) [8]: 43%
Population Hoechst High Intensity Objects (%) [8]: 1%
Population Membrane Permeable-Phenotype (%) [8]: 6%
Population Mitotic Cells (%) [8]: 36%
Population Normal (%) [8]: 98%
Population Pyknosed Nuclei (%) [8]: 19%
Population Tubulin-Different-Phenotype (%) [8]: 86%
Total Cell Count [8]: 117
Population Apoptotic (%) [9]: 44%
Population Fragmented Nuclei (%) [9]: 25%
Population Healthy Nuclei (%) [9]: 63%
Population Hoechst High Intensity Objects (%) [9]: 2%
Population Membrane Permeable-Phenotype (%) [9]: 1%
Population Mitochondria Different-Phenotype (%) [9]: 2%
Population Mitotic Cells (%) [9]: 55%
Population Normal (%) [9]: 97%
Population Pyknosed Nuclei (%) [9]: 11%
Population Tubulin-Different-Phenotype (%) [9]: 22%
Total Cell Count [9]: 162
Population Apoptotic (%) [10]: 42%
Population Fragmented Nuclei (%) [10]: 37%
Population Healthy Nuclei (%) [10]: 40%
Population Hoechst High Intensity Objects (%) [10]: 3%
Population Membrane Permeable-Phenotype (%) [10]: 0%
Population Mitotic Cells (%) [10]: 57%
Population Normal (%) [10]: 96%
Population Pyknosed Nuclei (%) [10]: 21%
Population Tubulin-Different-Phenotype (%) [10]: 57%
Total Cell Count [10]: 102
Population Apoptotic (%) [11]: 77%
Population Fragmented Nuclei (%) [11]: 22%
Population Healthy Nuclei (%) [11]: 68%
Population Hoechst High Intensity Objects (%) [11]: 7%
Population Membrane Permeable-Phenotype (%) [11]: 0%
Population Mitochondria Different-Phenotype (%) [11]: 28%
Population Mitotic Cells (%) [11]: 22%
Population Normal (%) [11]: 92%
Population Pyknosed Nuclei (%) [11]: 9%
Population Tubulin-Different-Phenotype (%) [11]: 77%
Total Cell Count [11]: 211
Population Apoptotic (%) [12]: 63%
Population Fragmented Nuclei (%) [12]: 33%
Population Healthy Nuclei (%) [12]: 57%
Population Hoechst High Intensity Objects (%) [12]: 5%
Population Membrane Permeable-Phenotype (%) [12]: 1%
Population Mitochondria Different-Phenotype (%) [12]: 23%
Population Mitotic Cells (%) [12]: 36%
Population Normal (%) [12]: 94%
Population Tubulin-Different-Phenotype (%) [12]: 85%
Total Cell Count [12]: 118
